Experimental data collected from several papers.
Compare with care: the assays were run in different laboratories.
Target: Cannabinoid receptor 1 (CNR1, Homo sapiens, UniProt P21554)

CC/C(=C(\c1ccc(O)cc1)c1ccc(OCCN(C)C)cc1)c1ccccc1 — Kb (cAMP; antagonist): 1600 nM
CCCc1cc(O)c2c(c1)OC(C)(C)c1ccc(C)cc1-2 — Ki (ligand displacement; radioligand; cell membranes): 565 nM
O=C(c1ccc2c(c1)c1ccccc1n2CCN1CCOCC1)c1cc2ccccc2[nH]1 — Ki (ligand displacement; radioligand; cell membranes): 1200 nM
CC1(C)C(C(=O)c2cn(CCCCCF)c3ccccc23)C1(C)C — EC50 (GTPγS binding; agonist; radiometric; cell membranes): 159 nM
C=C(C)[C@@H]1CCC(C)=C[C@H]1c1c(O)cc(CCC)cc1O — Ki (ligand displacement; radioligand; cell membranes): 503 nM
CCOC(=O)C(CC)(CCCSCCOCCOCCOCCNC(=O)OC(C)(C)C)NC(=O)c1ccc(C2CC2)c(Cc2ccc(F)cc2)n1 (centres unmarked) — Ki (ligand displacement; radioligand; cell membranes): 589 nM
CCCCCc1cc(O)c2c(c1)OC(C)(C)[C@@H]1CC=C(C)[C@H](O)[C@@H]21 — Ki (ligand displacement; radioligand; cell membranes): 31 nM
Cc1c(C(=O)N2CCC(C(N)=O)(c3ccccc3)CC2)nn(-c2ccc(Cl)cc2Cl)c1-c1ccc(Cl)cc1 — Kb (calcium signal; antagonist): 0.4 nM
CCOC(=O)[C@](CC)(CCC[S+]([O-])CCOCCOCCNC(=O)OC(C)(C)C)NC(=O)c1ccc(C2CC2)c(Cc2ccc(F)cc2)n1 (some centres unmarked) — Ki (ligand displacement; radioligand; cell membranes): 326 nM
CCCCCc1cc(O)c(C/C=C(\C)CCC=C(C)C)c(O)c1 — Ki (ligand displacement; radioligand; cell membranes): 3090 nM
C=CCC(CC)(NC(=O)c1ccc(C2CC2)c(Cc2ccc(F)cc2)n1)C(=O)OCC (centres unmarked) — Ki (ligand displacement; radioligand; cell membranes): 2.9 nM
CCCCC/C=C\C/C=C\C/C=C\C/C=C\CCCC(=O)N[C@H](C)CO — Ki (ligand displacement; radioligand; cell membranes): 19.8 nM
CCOC(=O)C(CC)(CCCSCCOCCOCCNc1ccc([N+](=O)[O-])c2nonc12)NC(=O)c1ccc(C2CC2)c(Cc2ccc(F)cc2)n1 (racemic) — Ki (ligand displacement; radioligand; cell membranes): 383 nM
N#Cc1c(Oc2cccc(OS(=O)(=O)CCCC(F)(F)F)c2)cccc1C(F)(F)F — EC50 (calcium signal; agonist): 519 nM
